Data set [1] can be described thus: Tmax in C57BL/6 mouse at 100 mg/kg, po measured upto 24 hrs by LC-MS/MS analysis. As to conditions: in vivo.
The target of data set [2] is T1, Peroxisome proliferator-activated receptor alpha (Mus musculus) (UniProt P23204).
T1 sequence (whole entry): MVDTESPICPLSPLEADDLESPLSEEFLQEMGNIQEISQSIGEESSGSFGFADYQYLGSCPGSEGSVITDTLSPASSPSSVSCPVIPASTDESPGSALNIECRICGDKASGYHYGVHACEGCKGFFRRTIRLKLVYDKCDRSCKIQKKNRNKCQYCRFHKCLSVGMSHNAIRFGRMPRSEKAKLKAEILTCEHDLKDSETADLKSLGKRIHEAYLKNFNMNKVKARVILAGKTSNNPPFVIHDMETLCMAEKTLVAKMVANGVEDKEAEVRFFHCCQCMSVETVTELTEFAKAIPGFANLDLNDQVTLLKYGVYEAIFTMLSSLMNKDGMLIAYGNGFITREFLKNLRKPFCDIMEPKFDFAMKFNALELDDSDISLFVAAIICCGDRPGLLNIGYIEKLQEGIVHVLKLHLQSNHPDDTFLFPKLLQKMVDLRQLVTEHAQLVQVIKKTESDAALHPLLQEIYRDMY
Kind of data set: Agonist activity at human PPARalpha in mouse hepatocytes assessed as induction of Pdk4 mRNA expression at 50 uM incubated for 16 hrs by quantitative real-time PCR analysis. It counts as cell-based. The note with it: Hepatocyte, filed as agonist. An outline of the steps: (§1)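 Collagenase-perfused mouse primary hepatocytes from WT mice, plated 2 h in attachment medium, overnight in M199 with 5% charcoal-stripped FBS and 1 nM insulin. Treated next day in serum-free M199 with 50 μM compound for 16 h. RNA qPCR (SYBR Green), comparative Ct method.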

The target in data set [3] is T2, Peroxisome proliferator-activated receptor gamma (Homo sapiens) (UniProt P37231).
T2 sequence (whole entry): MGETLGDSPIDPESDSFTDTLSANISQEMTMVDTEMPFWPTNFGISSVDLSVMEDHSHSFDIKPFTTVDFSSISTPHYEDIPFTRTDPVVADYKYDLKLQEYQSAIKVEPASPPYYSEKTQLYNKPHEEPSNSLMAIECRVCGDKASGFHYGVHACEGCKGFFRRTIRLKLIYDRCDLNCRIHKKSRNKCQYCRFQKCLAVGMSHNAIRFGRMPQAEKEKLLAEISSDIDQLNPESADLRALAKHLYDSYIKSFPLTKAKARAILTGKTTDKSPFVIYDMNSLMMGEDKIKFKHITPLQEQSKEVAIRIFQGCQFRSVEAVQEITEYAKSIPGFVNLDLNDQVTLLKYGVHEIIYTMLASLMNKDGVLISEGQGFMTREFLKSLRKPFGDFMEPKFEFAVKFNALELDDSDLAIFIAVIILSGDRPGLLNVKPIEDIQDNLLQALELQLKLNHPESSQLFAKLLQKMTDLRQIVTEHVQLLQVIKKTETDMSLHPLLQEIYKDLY
The data set is described as follows: Agonist activity at human PPARgamma expressed in HEK293 cells assessed as maximal activity by luciferase/beta-galactosidase reporter gene assay relative to rosiglitazone. It counts as cell-based. An outline of the steps: (§2)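 HEK293 cells in charcoal-stripped FBS, calcium phosphate co-transfected with GAL4-hPPAR LBD fusion, UAS-luciferase and β-galactosidase. Ligand added 6–8 h post transfection, full dose–response, harvested 14–16 h later. Luciferase normalized to β-galactosidase.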

Data set [4] can be described thus: Tmax in C57BL/6 mouse at 40 mg/kg, ip […] by LC-MS/MS analysis. It counts as ADME, organism-based. The note with it: in vivo.
Data set [5] can be described thus: Apparent oral clearance in C57BL/6 mouse at 100 mg/kg, po measured upto 24 hrs by LC-MS/MS analysis. It counts as ADME, organism-based. As to conditions: in vivo. In a few lines:
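Single oral dose given in peanut butter pellets to WT male C57Bl/6 mice acclimated 7 days to drug-free pellets; n = 4 per time point. Saphenous blood at 0.25–2 h, terminal collection at 4–38 h. Plasma extracted with methanol containing internal standard, LC-MS/MS with negative-ion ESI MRM. Parameters reported as mean ± SEM; Frel is oral vs IP.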

Data set [6] deals with T3, Peroxisome proliferator-activated receptor gamma (Mus musculus) (UniProt P37238).
T3 sequence (whole entry): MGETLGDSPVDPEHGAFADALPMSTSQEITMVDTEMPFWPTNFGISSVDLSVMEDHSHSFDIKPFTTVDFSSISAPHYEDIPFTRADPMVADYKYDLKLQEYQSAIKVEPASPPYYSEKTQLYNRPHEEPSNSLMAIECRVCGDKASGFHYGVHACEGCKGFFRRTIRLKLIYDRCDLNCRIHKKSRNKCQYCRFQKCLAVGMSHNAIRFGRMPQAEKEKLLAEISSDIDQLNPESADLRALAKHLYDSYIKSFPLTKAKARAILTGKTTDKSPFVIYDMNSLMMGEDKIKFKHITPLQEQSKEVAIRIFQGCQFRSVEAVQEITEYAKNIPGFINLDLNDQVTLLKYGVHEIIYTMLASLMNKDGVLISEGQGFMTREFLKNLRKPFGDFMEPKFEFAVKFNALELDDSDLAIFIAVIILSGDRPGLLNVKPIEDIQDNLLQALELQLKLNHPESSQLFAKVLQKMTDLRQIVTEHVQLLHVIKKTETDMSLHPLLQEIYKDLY
The data set is described as follows: Agonist activity at human PPARgamma in mouse 3T3-L1 cells assessed as induction of Adipoq-mRNA expression at 25 uM incubated for 11 days by quantitative real-time PCR analysis. As to conditions: filed as agonist, time 11.0 day.

Data set [7] concerns the target T4, Peroxisome proliferator-activated receptor gamma (Homo sapiens, UniProt P37231).
T4 sequence (P37231 whole entry): T2 sequence (whole entry)
The data set is described as follows: Agonist activity at human PPARgamma expressed in HEK293 cells by luciferase/beta-galactosidase reporter gene assay. It counts as cell-based. An outline of the steps: as §2

Data set [8] concerns the target T3, Peroxisome proliferator-activated receptor gamma (Mus musculus). Kind of data set: Agonist activity at human PPARgamma in mouse 3T3-L1 cells assessed as induction of adipogenic differentiation at 25 uM measured after 11 days by Oil Red O staining analysis. It counts as cell-based. The note with it: filed as agonist, time 11.0 day. In a few lines:
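3T3-L1 cells differentiated for 11 days (IBMX/dexamethasone/insulin induction, then insulin, then maintenance medium) with 25 μM compound or 10 μM rosiglitazone from day 0. Cells formalin-fixed and stained with 0.6% Oil Red O. Lipid quantified spectrophotometrically after dye extraction.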

In data set [9] the test system is Danio rerio. Kind of data set: In vivo agonist activity at human GFP-tagged PPARalpha in transgenic zebrafish assessed as increase in GFP expression in heart at 0.5 uM measured after 14 hrs by microscopy.
In data set [10] the target is T1, Peroxisome proliferator-activated receptor alpha (Mus musculus). Kind of data set: Agonist activity at human PPARalpha in mouse hepatocytes assessed as induction of Fgf21 mRNA expression at 50 uM incubated for 16 hrs by quantitative real-time PCR analysis. It counts as cell-based. The note with it: Hepatocyte, filed as agonist. An outline of the steps:
as §1

Data set [11] has as its system Danio rerio. Kind of data set: In vivo agonist activity at human GFP-tagged PPARalpha in transgenic zebrafish assessed as increase in GFP expression in brain at 0.7 uM measured after 14 hrs by microscopy.
Data set [12] relates to Danio rerio. The data set is described as follows: In vivo agonist activity at human GFP-tagged PPARalpha in transgenic zebrafish assessed as increase in GFP expression in yolk sac at 1.5 uM measured after 14 hrs by microscopy.

Molecules are shown by their SMILES. Activity calls are given as the source filed them. The calls are words filed in the database; no cut-off is given here. Some results are limits rather than exact numbers.

As for `CCCCCCCCCCCCCCCc1cccc(OC(C)(C)C(=O)O)c1`, the Tmax in data set [1] was 4 h; in data set [4] it was 0.5 h. For the same compound, the outcome (in data set [2]; in [6]; in data set [8]; in the data set with Danio rerio [9]; in data set [10]) was Active. Moreover, in data set [3], the Emax came to 30%. Further, the CL/F in [5] is 2.3 mL/min/kg. The concentration for a half-maximal effect (EC50) in data set [7] came to 900 nM.
`CCCCCC/C=C\CCCCCCCc1cccc(OC(C)(C)C(=O)O)c1`: the outcome (in data set [2]; in [8]; with Danio rerio [11]; in data set [10]) was Active. Moreover, in [3] (filed as agonist), the Emax is > 90%. Besides, the EC50 in [7] was found to be 1780 nM.
As for `CCCCCCCCCCCCCCCc1cccc(OC(C)=O)c1C(=O)O`, the outcome (in data set [2]; in data set [8]; with Danio rerio [12]) was Active. For the same compound, the Emax in data set [3] (filed as agonist) was > 90%.

These data come from ChEMBL document CHEMBL5154715, “Phenolic Lipids Derived from Cashew Nut Shell Liquid to Treat Metabolic Diseases” (J Med Chem, 2022).
